Results pooled from the literature.
Lines come from different studies, so protocols differ. pIC50: −log10 of the molar value.
Effect on: cell growth or viability

Compound | cell line | method | time | pIC50
COc1c(Cl)cccc1Nc1c(-c2ccncc2OC[C@@H]2COCCO2)[nH]c2c1C(=O)NCC2 | NCI-N87 | ATP luminescence |  | 7.90
O=C(NO)c1ccc(Cn2cnc3c(Nc4cccc([N+](=O)[O-])c4)ncnc32)cc1 | MM1.S | MTT | 72 h | 5.81
CC1=CC(=O)C(C(C)C)=CC1=O | FR2 | SRB | 48 h | > 4.00
CC1(P2(=O)CCCCC2)C=CCC=C1 | SW480 | MTT | 72 h | < 4.00
CN(C)C(=O)Nc1nc2c(Cl)cc(Cl)cc2c(=O)n1-c1ccccc1 | SW480 | MTT | 48 h | < 3.70
Cc1cc(Nc2ncnc3ccc(NC4=NC(C)(C)CO4)cc23)ccc1Oc1ccn2ncnc2c1 | NCI-N87 | ATP luminescence |  | 7.05
Cc1cc2c(C(=O)O)cccc2n1-c1nc2c(c(NCc3ccccc3)n1)CCCN2 | MM1.S |  | 72 h | 6.05
Nc1ccccc1NC(=O)c1ccc(Cn2cnc3c(Nc4ccc(Br)cc4F)ncnc32)cc1 | MM1.S | MTT | 72 h | 5.83
CC1(P2(=O)CCCCC2)CCCCC1 | SW480 | MTT | 72 h | < 4.00
NNc1nc2c(Cl)cc(Cl)cc2c(=O)n1-c1ccccc1 | SW480 | MTT | 48 h | < 3.70
C=C1CC[C@@H]2[C@](C)(CO)[C@H](O)CC[C@@]2(C)[C@@H]1C/C=C1/C(=O)OC[C@H]1O | SW480 | MTT | 24 h | 5.29
NNc1nc2c(Cl)cc(Cl)cc2c(=O)n1-c1ccc(Cl)cc1 | SW480 | MTT | 48 h | < 3.70
CN1CCC(NC2CCc3[nH]c4c(C(N)=O)ccc(-c5ccccc5Cl)c4c3C2)CC1 (centres unmarked) | HGC-27 |  | 96 h | 8.02
O=C(NO)Nc1nc2c(Cl)cc(Cl)cc2c(=O)n1-c1ccc(Cl)cc1 | SW480 | MTT | 48 h | < 3.70
COc1cccc2c1C(=O)c1c(O)c3c(c(O)c1C2=O)C[C@@](O)(C(=O)CO)C[C@@H]3O[C@H]1C[C@H](N)[C@H](O)[C@H](C)O1 | SW480 | MTT | 24 h | 6.10
CC(=O)Nc1ccc(O)cc1 | THLE-2 | MTT |  | 4.54
C#Cc1cccc(Nc2ncnc3cc(OCCOC)c(OCCOC)cc23)c1 | SW480 | MTT | 48 h | 4.95
COc1ccc(Nc2ncnc3c2ncn3Cc2ccc(C(=O)NO)cc2)cc1 | MM1.S | MTT | 72 h | 5.69
O=c1c2cc(Cl)cc(Cl)c2nc(NNc2cccc(Cl)c2)n1-c1ccccc1 | SW480 | MTT | 48 h | < 3.70
COc1ccc(Nc2ncnc3c2ncn3Cc2ccc(C(=O)Nc3ccccc3N)cc2)cc1 | MM1.S | MTT | 72 h | 4.80
CC(C)C[C@H](NC(=O)[C@@H]1Cc2c(F)c(F)c(c(F)c2F)Sc2ccc(cc2)CC(=O)N[C@@H](C(C)C)C(=O)N1)C(=O)[C@@]1(C)CO1 | D283 Med |  |  | 7.04
O=C(NO)Nc1nc2c(Cl)cc(Cl)cc2c(=O)n1-c1ccccc1 | SW480 | MTT | 48 h | < 3.70
O=P1(C2CCCCC2)CCCCC1 | SW480 | MTT | 72 h | 5.29
